In ChEMBL document CHEMBL1146206, “Synthesis, cytotoxicity, and antiviral activities of new neolignans related to honokiol and magnolol” (Bioorg Med Chem Lett, 2007):
pEC50, pIC50: −log10 of the molar value. Calls of active or inactive are those of the source. The calls are words filed in the database; no cut-off is given here.

Key:
SVR [1] = experiment: Antiproliferative activity against mouse SVR cells at 10 ug/mL after 72 hrs; format: functional
How it was run: (§1)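 Immortalized endothelial SVR cells were seeded at 10^4 per well in 24-well dishes. The next day, the medium was replaced with fresh medium containing compound or controls. Cells were incubated for 72 h at 37 °C. Cell number was counted in triplicate with a Coulter counter, and results were expressed as percent inhibition of proliferation.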

SVR [2] = experiment: Antiproliferative activity against mouse SVR cells at 15 ug/mL after 72 hrs; format: functional; how it was run: as §1
[3] = test system: Human immunodeficiency virus 1; experiment: Antiviral activity against HIV1 in human PBM cells; format: functional, organism-based; settings: Human immunodeficiency virus 1, PBMC
[4] = Cytotoxicity against human PBM cells; format: cell-based; settings: PBMC
CCRF-CEM = experiment: Cytotoxicity against human CEM cells; format: cell-based
Vero = experiment: Cytotoxicity against Vero cells; format: cell-based; settings: Chlorocebus sabaeus
SVR [5] = experiment: Inhibition of tumor growth in SVR cells bearing mouse up to 100 mg/kg, ip after 30 days; format: functional, organism-based; design: dose 100 mg/kg
How it was run: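 Nude male mice, 6 weeks old, were inoculated in the flank with SVR cells. Once tumors were visible, about 1 week after inoculation, mice received 3 mg/day intraperitoneally or vehicle control. Treatment ran up to 100 mg/kg for 30 days. Tumor growth and toxicity were compared against vehicle-treated mice.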

C=CCc1cc(-c2cccc(CC=C)c2O)ccc1O
inhibition at 10 µg/mL (SVR [1]): 74%
inhibition at 15 µg/mL (SVR [2]): 81%
pEC50 [3]: 4.63
EC90 [3]: 81 µM
pIC50 [4]: 4.44
pIC50 (CCRF-CEM): 4.75
pIC50 (Vero): 4.94

C=CCc1ccc(O)c(-c2ccc(O)c(CC=C)c2)c1 [HONOKIOL]
inhibition at 10 µg/mL (SVR [1]): 60%
inhibition at 15 µg/mL (SVR [2]): 85%
pEC50 [3]: 5.48
pIC50 [4]: 4.79
pIC50 (CCRF-CEM): 4.96
pIC50 (Vero): 4.65

C=CCc1cccc(-c2cccc(CC=C)c2O)c1O
inhibition at 10 µg/mL (SVR [1]): 41%
inhibition at 15 µg/mL (SVR [2]): 57%
pEC50 [3]: 4.46
EC90 [3]: 63 µM
pIC50 [4]: 4.34
pIC50 (CCRF-CEM): 4.98
pIC50 (Vero): 4.70

C=CCc1cc(/C(CC)=C(\CC)c2ccc(O)c(CC=C)c2)ccc1O
inhibition at 10 µg/mL (SVR [1]): 68%
inhibition at 15 µg/mL (SVR [2]): 89%
pEC50 [3]: 5.02
EC90 [3]: 30.9 µM
pIC50 [4]: < 4.00
pIC50 (CCRF-CEM): 5.47
pIC50 (Vero): 5.43
Activity (SVR [5]): inactive

C=CCc1ccc(O)c(-c2cc(CC=C)ccc2O)c1 [MAGNOLOL]
inhibition at 10 µg/mL (SVR [1]): 60%
inhibition at 15 µg/mL (SVR [2]): 77%
pEC50 [3]: 4.16
EC90 [3]: > 100 µM
pIC50 [4]: 4.41
pIC50 (CCRF-CEM): 4.00
pIC50 (Vero): 4.30

C=CCc1cc(-c2ncc(O)cn2)ccc1O
inhibition at 10 µg/mL (SVR [1]): 4.4%
inhibition at 15 µg/mL (SVR [2]): 10%
pEC50 [3]: < 4.00
EC90 [3]: > 100 µM
pIC50 [4]: 4.50
pIC50 (CCRF-CEM): < 4.00
pIC50 (Vero): < 4.00

C=CCc1cc(C(C)(C)c2ccc(O)c(CC=C)c2)ccc1O
inhibition at 10 µg/mL (SVR [1]): 33%
inhibition at 15 µg/mL (SVR [2]): 57%
pEC50 [3]: 5.39
EC90 [3]: 47.3 µM
pIC50 [4]: < 4.00
pIC50 (CCRF-CEM): 5.24
pIC50 (Vero): 4.89

C=CCc1cc(C(=C(Cl)Cl)c2ccc(O)c(CC=C)c2)ccc1O
inhibition at 10 µg/mL (SVR [1]): 54%
inhibition at 15 µg/mL (SVR [2]): 76%
pEC50 [3]: 4.84
EC90 [3]: 48.8 µM
pIC50 [4]: 4.36
pIC50 (CCRF-CEM): 4.77
pIC50 (Vero): 4.92

C=CCc1cc(-c2ccc(O)c(CC=C)c2)ccc1O
inhibition at 10 µg/mL (SVR [1]): 45%
inhibition at 15 µg/mL (SVR [2]): 56%
pEC50 [3]: 4.71
pIC50 [4]: < 4.00
pIC50 (CCRF-CEM): 4.64
pIC50 (Vero): 4.08

C=CCc1cc(C(c2ccc(O)c(CC=C)c2)c2ccccn2)ccc1O
inhibition at 10 µg/mL (SVR [1]): 25%
inhibition at 15 µg/mL (SVR [2]): 46%
pEC50 [3]: 4.46
EC90 [3]: 67.2 µM
pIC50 [4]: 4.77
pIC50 (CCRF-CEM): 4.78
pIC50 (Vero): 4.83

C=CCc1cc(Cc2ccc(O)c(CC=C)c2)ccc1O
inhibition at 10 µg/mL (SVR [1]): 75%
inhibition at 15 µg/mL (SVR [2]): 74%
pEC50 [3]: 4.87
EC90 [3]: 35.1 µM
pIC50 [4]: 4.47
pIC50 (CCRF-CEM): 4.82
pIC50 (Vero): 5.72

C=CCc1cc(C2(c3ccc(O)c(CC=C)c3)CCCCC2)ccc1O
inhibition at 10 µg/mL (SVR [1]): 63%
inhibition at 15 µg/mL (SVR [2]): 79%
pEC50 [3]: 4.44
EC90 [3]: 67.2 µM
pIC50 [4]: 4.26
pIC50 (CCRF-CEM): 4.96
pIC50 (Vero): 4.90
